Measurements gathered from unrelated publications.
Each line is one published result; the experiments were not run side by side.
BCHE: Cholinesterase (BCHE, Homo sapiens, UniProt P06276)
MC4R: Melanocortin receptor 4 (MC4R, Homo sapiens, UniProt P32245)
EIF2AK2: Interferon-induced, double-stranded RNA-activated protein kinase (EIF2AK2, Homo sapiens, UniProt P19525)

SMILES | target | test | setting | inhibition [%]
C=CCn1c2cc(OC(=O)CCCCCCN3CCN(Cc4ccccc4)CC3)ccc2c2ccnc(C)c21 | BCHE | enzyme activity, inhibitor, Ellman | 1 µM | 36.8
Cn1cc(-c2cccc(N3CCc4c(sc5c4CC(C)(C)C5)C3=O)c2CO)cc(Nc2ccncn2)c1=O | Tyrosine-protein kinase Fgr (FGR, Homo sapiens, UniProt P09769) | enzyme activity, inhibitor | 1 µM | 53
C#Cc1n[nH]c2c(-c3cn(C(C)c4ccccn4)c(=O)[nH]c3=O)cc(F)cc12 (stereo not shown) | Fibroblast growth factor receptor 4 (FGFR4, Homo sapiens, UniProt P22455) | enzyme activity, inhibitor | 1 µM | 0.5
O=C(Nc1cccnn1)N1CCN([C@@H]2CCOc3cc(C(F)(F)F)ccc32)CC1 | Somatostatin receptor type 1 (SSTR1, Homo sapiens, UniProt P30872) | cell-free assay | 20 µM | 10
CC(C)C[C@H](NC(=O)[C@H](Cc1ccccc1)NC(=O)c1cnccn1)B(O)O | Plasma kallikrein (KLKB1, Homo sapiens, UniProt P03952) | enzyme activity, inhibitor | 33 µM | 94.2
COc1cc(CNC(=O)CCCC/C=C/C(C)C)ccc1O | DNA dC->dU-editing enzyme APOBEC-3B (Homo sapiens, UniProt Q9UH17) | enzyme activity, inhibitor, fluorescence | 100 µM | 32.3
C=CCn1c2cc(OC(=O)CCCCN3CCN(Cc4ccccc4F)CC3)ccc2c2ccnc(C)c21 | BCHE | enzyme activity, inhibitor, Ellman | 1 µM | 21
COc1ccc(S(=O)(=O)N2CCCCC2)cc1C | MC4R | ligand displacement, radioligand | 10 µM | < 30
C=CCn1c2cc(OC(=O)CCCCN3CCN(Cc4cccc(F)c4)CC3)ccc2c2ccnc(C)c21 | BCHE | enzyme activity, inhibitor, Ellman | 1 µM | 17.3
COc1cc(Nc2ncc(F)c(Nc3ccc4c(n3)NC(=O)C(C)(C)O4)n2)cc(OC)c1OC | EIF2AK2 | binding, competition with immobilised ligand | 10 µM | 86
CN(CCN1CCC(OC(=O)Nc2ccccc2-c2ccccc2)CC1)C(=O)c1ccc(CN2CCC(C(N)=O)CC2)cc1 | MC4R | ligand displacement, radioligand | 1 µM | 1
COc1ccc2c(c1)[nH]c1c(C)nccc12 | BCHE | enzyme activity, inhibitor, Ellman | 1 µM | 25.7
COCc1c(-c2cc3cc(C)cc(OC)c3s2)c2c(N)ncnn2c1CN1CCNC(=O)C1 | EIF2AK2 | cell-free assay, competition with immobilised ligand | 1 µM | 97.3
